The values that follow come from PubChem BioAssay AID602189 (Broad Institute, 2012).

SMILES strings stand for the structures. Results filed as inconclusive are left out. The source made the active and inactive calls.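 How the source made its calls: active means signal drop in every repeat run, with half-maximal concentration at most twice the top valid concentration; inconclusive means the separate test runs give conflicting calls; inactive means inactive in every test run.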

As usually defined, the AC50 is the concentration giving half of the maximal activity seen.

The test system of one experiment is C. albicans CaCi-17 growth, Alamar Blue fluorescence, 48 h. Kind of experiment: fluconazole-resistant Candida albicans growth inhibitors – clinical isolate, Alamar Blue, dry powder, confirmation (AID 602189).
Conditions: not given
An outline of the steps: (§1)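 Material: fluconazole-resistant clinical isolate CaCi-17, whole fungal cells. Amount: inoculum OD600 0.00015. Medium: MOPS-buffered RPMI 1640 with uridine and glucose. Incubation: 48 h compound exposure, 37 °C, static, humidified. Signal: Alamar Blue fluorescence, 1:40 in PBS, read after 2 h. Evaluation: growth inhibition from decreased fluorescence.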
For orientation: Alamar Blue is a resazurin reagent that responds to reducing activity.
For `O=C(Nc1nc(-c2ccccn2)cs1)c1ccc(Cl)s1`, the AC50 was 10.5 µM.

In the case of `Oc1c(CN2CCc3ccccc3C2)cc(Cl)c2cccnc12`, the AC50 is 5.46 µM.

As to `Oc1c(C(c2ccccc2Cl)N2CCCCC2)ccc2cccnc12` (stereo not drawn), the AC50 was 11.7 µM.

Take `Oc1c(C(c2ccc(Cl)cc2)N2CCCC2)ccc2cccnc12` (stereo not drawn): the AC50 was 8.73 µM.

For `O=C(Oc1c(Cl)cc(Cl)c2cccnc12)c1ccco1`, the AC50 is 1.5 µM.

For `CN1CCN(C(c2ccc(C(F)(F)F)cc2)c2ccc3cccnc3c2O)CC1` (stereo not drawn), the AC50 was 7.72 µM.

Consider `O=C(Nc1nc(-c2ccccn2)cs1)c1ccc(Br)s1`, for which the AC50 was 4.94 µM.

Take `O=C(Nc1nnc(-c2ccc3c(c2)CCCC3)o1)c1ccccc1`: the AC50 is 25.9 µM.

For the compound `O=C(Nc1nnc(-c2ccc3c(c2)CCCC3)o1)c1ccc(Cl)cc1Cl`, the AC50 is 17.3 µM.

Take `C/C(=N\NC(=O)c1cc2ccccc2cc1O)c1ccccn1`: the AC50 was 5.54 µM.

As to `O=C(NNC(=S)Nc1ccc(Cl)c(Cl)c1)c1ccccn1`, the AC50 was 1.86 µM.

System in the next experiment: not listed separately
Described as above. To be noted: C. albicans CaCi-17 growth, Alamar Blue fluorescence, 48 h; at 26 µM (top of the series). The method, boiled down: as §1
Turning to `NC(=O)c1cccc(C(=O)Nc2nc(-c3ccc4c(c3)CCCC4)cs2)c1`, the activity change, negative = inhibition was 21.1% (inactive).

In the case of `C=CCNC(=S)N/N=C(\C)c1ccccn1`, the activity change, negative = inhibition is -32.2% (inactive).

For the compound `O=C(Nc1nc(-c2ccccc2)cs1)c1ccc(Br)s1`, the activity change, negative = inhibition is -6.92% (inactive).

Consider `O=C(Nc1nc(-c2ccccn2)cs1)c1ccccc1`, for which the activity change, negative = inhibition was 57.1% (inactive).

Take `CCOC(=O)N1C(=O)C2(CCCCC2)N(c2ccc(C)cc2)C1=S`: the activity change, negative = inhibition was -10.2% (inactive).

In the case of `O=C(Nc1nc(-c2ccc3c(c2)CCCC3)cs1)c1ccccc1`, the activity change, negative = inhibition is -2.83% (inactive).

Take `Cc1ccc(C(=O)Nc2nnc(-c3ccccc3)o2)cc1C`: the activity change, negative = inhibition was -7.38% (inactive).
